Measured values as given in ChEMBL document CHEMBL3271993, “Synthesis and some pharmacological properties of five analogs of oxytocin having L-homocysteine in position 6” (J Med Chem, 1976).
Starred links: 1 amine or outer side, 2 acyl side, 3 side chain; linkers in the order of their positions; H or OH if unused. Positions of bridges follow the written chain, without caps; N, C: chain ends. Non-standard residues stand in square brackets, D forms with d. Residues, ends and D or L forms follow the SMILES beside them. hCys = N[C@@H](CCS)C(=O)O; X1 = O=C(CCCS[*:2])[*:1]; X2 = O=C(CS[*:2])[*:1]

Experiments:
[1] = Antagonist activity at oxytocin receptor in chicken assessed as inhibition of synthetic oxytocin-induced response by avian vasodepressor assay; parameters: species or system Gallus gallus
Summary of the method: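 Inhibitory potency given as pA2 (Schild): the negative log of the average molar antagonist concentration that reduces the response to 2x units of agonist to the level of x units of agonist.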

Oxytocin receptor = target: T1, Oxytocin receptor (Rattus norvegicus, UniProt P70536); experiment: Antagonist activity at oxytocin receptor in rat uterus assessed as inhibition of synthetic oxytocin-induced response treated 1.5 to 2 mins prior to oxytocin challenge; assay type: tissue-based; conditions: read-out: pA2 (converted)
T1 sequence (P70536 whole entry): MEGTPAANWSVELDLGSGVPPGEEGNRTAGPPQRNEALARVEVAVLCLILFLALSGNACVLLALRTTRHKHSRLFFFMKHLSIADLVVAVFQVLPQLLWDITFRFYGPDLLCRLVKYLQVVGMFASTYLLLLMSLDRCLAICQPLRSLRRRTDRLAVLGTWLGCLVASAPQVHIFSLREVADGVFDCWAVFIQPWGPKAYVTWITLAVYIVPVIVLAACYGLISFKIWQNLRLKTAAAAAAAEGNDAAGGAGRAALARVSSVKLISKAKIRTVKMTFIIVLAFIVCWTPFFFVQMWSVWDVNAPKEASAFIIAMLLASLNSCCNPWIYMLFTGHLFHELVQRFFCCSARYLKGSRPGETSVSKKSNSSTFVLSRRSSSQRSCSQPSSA
Summary of the method: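 Antagonist injected 1.5-2 min before synthetic oxytocin, giving any agonist response time to finish. Potency given as pA2 (Schild): the negative log of the average molar antagonist concentration that brings the response to 2x agonist units down to that of x units.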

[2] = target: T2, Oxytocin receptor (Rattus norvegicus) (UniProt P70536); experiment: Agonist activity at oxytocin receptor in rat uterus; assay type: tissue-based
T2 sequence (whole entry): T1 sequence (P70536 whole entry)
Summary of the method: (§1)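 Purified analogs tested against U.S.P. Agonist activity expressed as units per mg, given as mean potency ± standard error.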

Gallus gallus = species on record: Gallus gallus; experiment: Agonist activity at oxytocin receptor in chicken by avian vasodepressor assay; summary of the method: as §1

Row | pA2 [1] | Kb (Oxytocin receptor) [nM] | Activity [2] [U/mg] | Activity (Gallus gallus) [U/mg] | Compound
1 | 6.48 | 955 | – | – | CC[C@H](C)[C@@H]1NC(=O)[C@H](Cc2ccc(O)cc2)NC(=O)[C@@H](N)CCSSCC[C@@H](C(=O)N2CCC[C@H]2C(=O)N[C@@H](CC(C)C)C(=O)NCC(N)=O)NC(=O)[C@H](CC(N)=O)NC(=O)[C@H](CCC(N)=O)NC1=O
2 | – | – | 37 | 0.3 | CC[C@H](C)[C@@H]1NC(=O)[C@H](Cc2ccc(O)cc2)NC(=O)CSSCC[C@@H](C(=O)N2CCC[C@H]2C(=O)N[C@@H](CC(C)C)C(=O)NCC(N)=O)NC(=O)[C@H](CC(N)=O)NC(=O)[C@H](CCC(N)=O)NC1=O (YIQN[hCys]PLG-NH2; linker N-5 via X2)
3 | – | – | 12 | 0.2 | CC[C@H](C)[C@@H]1NC(=O)[C@H](Cc2ccc(O)cc2)NC(=O)[C@@H](N)CSSCC[C@@H](C(=O)N2CCC[C@H]2C(=O)N[C@@H](CC(C)C)C(=O)NCC(N)=O)NC(=O)[C@H](CC(N)=O)NC(=O)[C@H](CCC(N)=O)NC1=O
4 | 7.34 | 182 | 0.3 | – | CC[C@H](C)[C@@H]1NC(=O)[C@H](Cc2ccc(O)cc2)NC(=O)CCCSSCC[C@@H](C(=O)N2CCC[C@H]2C(=O)N[C@@H](CC(C)C)C(=O)NCC(N)=O)NC(=O)[C@H](CC(N)=O)NC(=O)[C@H](CCC(N)=O)NC1=O (YIQN[hCys]PLG-NH2; linker N-5 via X1)
5 | – | – | 546 | 507 | CC[C@H](C)[C@@H]1NC(=O)[C@H](Cc2ccc(O)cc2)NC(=O)[C@@H](N)CSSC[C@@H](C(=O)N2CCC[C@H]2C(=O)N[C@@H](CC(C)C)C(=O)NCC(N)=O)NC(=O)[C@H](CC(N)=O)NC(=O)[C@H](CCC(N)=O)NC1=O
6 | 7.57 | – | 22 | – | CC[C@H](C)[C@@H]1NC(=O)[C@H](Cc2ccc(O)cc2)NC(=O)CCSSCC[C@@H](C(=O)N2CCC[C@H]2C(=O)N[C@@H](CC(C)C)C(=O)NCC(N)=O)NC(=O)[C@H](CC(N)=O)NC(=O)[C@H](CCC(N)=O)NC1=O
7 | – | – | 803 | 975 | CC[C@H](C)[C@@H]1NC(=O)[C@H](Cc2ccc(O)cc2)NC(=O)CCSSC[C@H](C(=O)N2CCC[C@H]2C(=O)N[C@@H](CC(C)C)C(=O)NCC(N)=O)NC(=O)[C@H](CC(N)=O)NC(=O)[C@H](CCC(N)=O)NC1=O
